Laboratory results taken from ChEMBL document CHEMBL1275278, “Synthesis and pharmacological evaluation of clubbed isopropylthiazole derived triazolothiadiazoles, triazolothiadiazines and mannich bases as potential antimicrobial and antitubercular agents” (Eur J Med Chem, 2010).
Converted amounts (≈) assume the structure as drawn.

Columns and labels:
A549 = experiment: Cytotoxicity against human A549 cells assessed as cell viability at 250 uM by MTT assay; assay type: cell-based; details: a549, 250 µM
Summary of the method: (§1)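 A549 lung adenocarcinoma cells grown with fetal bovine serum. Compounds held as 10 mM DMSO stocks at −20 °C and diluted in culture medium before treatment (50–250 µM). Viability read by MTT assay against untreated cells and DMSO vehicle control. Two experiments, each with triplicate readings.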

[1] = system: Mycobacterium tuberculosis; experiment: Antimycobacterial activity against Mycobacterium tuberculosis H37Rv after 21 days by broth dilution assay; assay type: functional; details: 504 h
Summary of the method: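 Frozen culture in Middlebrook 7H9 broth with 10% albumin-dextrose-catalase and 0.2% glycerol, thawed and diluted in broth to 10⁵ cfu/mL. Compounds dissolved in DMSO, twofold diluted in broth; final DMSO 1.3%. Tubes inoculated, incubated at 37 °C. Growth compared visually against drug-free and drug- and inoculum-free controls and isoniazid. MIC = lowest concentration inhibiting ≥99% of the starting bacterial population.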

Escherichia coli = experiment: Antibacterial activity against Escherichia coli ATCC 10536 after 24 hrs by broth microdilution method; assay type: functional; details: ATCC 10536, 24 h
Summary of the method: (§2)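 Broth dilution in Mueller-Hinton broth. Tubes inoculated at 10⁵ cfu/mL and incubated 37 °C for 24 h. MIC taken as lowest concentration completely inhibiting growth. Media and media-plus-DMSO growth controls; ciprofloxacin and norfloxacin as reference standards.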

Enterococcus faecalis = experiment: Antibacterial activity against Streptococcus faecalis ATCC 14506 after 24 hrs by broth microdilution method; assay type: functional; details: ATCC 14506, 24 h; summary of the method: as §2
Staphylococcus aureus = experiment: Antibacterial activity against Staphylococcus aureus ATCC 11632 after 24 hrs by broth microdilution method; assay type: functional; details: ATCC 11632, 24 h; summary of the method: as §2
Klebsiella pneumoniae = experiment: Antibacterial activity against Klebsiella pneumoniae ATCC 10031 after 24 hrs by broth microdilution method; assay type: functional; details: ATCC 10031, 24 h; summary of the method: as §2
Saccharomyces cerevisiae = experiment: Antifungal activity against Saccharomyces cerevisiae ATCC 9763 after 24 hrs by broth microdilution method; assay type: functional; details: ATCC 9763, 24 h
Candida tropicalis = experiment: Antifungal activity against Candida tropicalis ATCC 1369 after 24 hrs by broth microdilution method; assay type: functional; details: ATCC 1369, 24 h
Aspergillus niger = experiment: Antifungal activity against Aspergillus niger ATCC 6275 after 24 hrs by broth microdilution method; assay type: functional; details: ATCC 6275, 24 h
Pseudomonas aeruginosa = experiment: Antibacterial activity against Pseudomonas aeruginosa ATCC 10145 after 24 hrs by broth microdilution method; assay type: functional; details: ATCC 10145, 24 h; summary of the method: as §2
Bacillus subtilis = experiment: Antibacterial activity against Bacillus subtilis ATCC 60511 after 24 hrs by broth microdilution method; assay type: functional; details: ATCC 60511, 24 h; summary of the method: as §2
[2] = Cytotoxicity against human A549 cells assessed as cell viability at 250 uM by MTT assay relative to control; assay type: cell-based; details: read-out: Activity; summary of the method: as §1

| Compound | Activity (A549) | MIC [1] [µg/mL] | MIC (Escherichia coli) [µg/mL] | MIC (Enterococcus faecalis) [µg/mL] | MIC (Staphylococcus aureus) [µg/mL] | MIC (Klebsiella pneumoniae) [µg/mL] | MIC (Saccharomyces cerevisiae) [µg/mL] | MIC (Candida tropicalis) [µg/mL] | MIC (Aspergillus niger) [µg/mL] | MIC (Pseudomonas aeruginosa) [µg/mL] | MIC (Bacillus subtilis) [µg/mL] | viability at 250 µM [2] [%] |
| --- | --- | --- | --- | --- | --- | --- | --- | --- | --- | --- | --- | --- |
| CC(C)c1csc(-c2nnc3n2NC(c2ccc(F)cc2F)S3)n1 (stereo not given) | Toxic | 4 (≈ 10.9 µM) | 16 (≈ 43.8 µM) | 4 (≈ 10.9 µM) | 8 (≈ 21.9 µM) | 31.2 (≈ 85.5 µM) | 62.5 (≈ 171 µM) | 125 (≈ 342 µM) | 31.2 (≈ 85.5 µM) | 16 (≈ 43.8 µM) | 4 (≈ 10.9 µM) | – |
| COc1ccc(C(=O)Nn2c(-c3nc(C(C)C)cs3)n[nH]c2=S)cc1 | – | 16 (≈ 42.6 µM) | 8 (≈ 21.3 µM) | 125 (≈ 333 µM) | 62.5 (≈ 166 µM) | 16 (≈ 42.6 µM) | 4 (≈ 10.7 µM) | 8 (≈ 21.3 µM) | 16 (≈ 42.6 µM) | 8 (≈ 21.3 µM) | 62.5 (≈ 166 µM) | 50 |
| CC(C)c1csc(-c2nn(CN3CCN(C)CC3)c(=S)n2/N=C/c2ccccc2Cl)n1 | – | 31.2 (≈ 65.6 µM) | 125 (≈ 263 µM) | 31.2 (≈ 65.6 µM) | 16 (≈ 33.6 µM) | 16 (≈ 33.6 µM) | 125 (≈ 263 µM) | 125 (≈ 263 µM) | 62.5 (≈ 131 µM) | 31.2 (≈ 65.6 µM) | 125 (≈ 263 µM) | – |
| CC(C)c1csc(-c2nn(CN3CCN(C)CC3)c(=S)n2/N=C/c2ccc(N(C)C)cc2)n1 | – | 4 (≈ 8.25 µM) | 16 (≈ 33 µM) | 4 (≈ 8.25 µM) | 31.2 (≈ 64.5 µM) | 4 (≈ 8.25 µM) | 16 (≈ 33 µM) | 31.2 (≈ 64.5 µM) | 8 (≈ 16.5 µM) | 31.2 (≈ 64.5 µM) | 8 (≈ 16.5 µM) | 50 |
| COc1cc(/C=N/n2c(-c3nc(C(C)C)cs3)nn(CN3CCN(C)CC3)c2=S)cc(OC)c1OC | – | 8 (≈ 15 µM) | 8 (≈ 15 µM) | 8 (≈ 15 µM) | 16 (≈ 30.1 µM) | 16 (≈ 30.1 µM) | 125 (≈ 235 µM) | 62.5 (≈ 118 µM) | 16 (≈ 30.1 µM) | 31.2 (≈ 58.8 µM) | 4 (≈ 7.52 µM) | 50 |
| CC(C)c1csc(-c2nn(CN3CCOCC3)c(=S)n2/N=C/c2ccccc2Cl)n1 | – | 31.2 (≈ 67.5 µM) | 62.5 (≈ 135 µM) | 62.5 (≈ 135 µM) | 31.2 (≈ 67.5 µM) | 16 (≈ 34.6 µM) | 125 (≈ 270 µM) | 125 (≈ 270 µM) | 31.2 (≈ 67.5 µM) | 62.5 (≈ 135 µM) | 125 (≈ 270 µM) | – |
| COc1cc(/C=N/n2c(-c3nc(C(C)C)cs3)nn(CN3CCOCC3)c2=S)cc(OC)c1OC | – | 31.2 (≈ 60.3 µM) | 125 (≈ 241 µM) | 62.5 (≈ 121 µM) | 125 (≈ 241 µM) | 16 (≈ 30.8 µM) | 125 (≈ 241 µM) | 62.5 (≈ 121 µM) | 62.5 (≈ 121 µM) | 62.5 (≈ 121 µM) | 62.5 (≈ 121 µM) | – |
| COc1ccc(C2=Nn3c(nnc3-c3nc(C(C)C)cs3)SC2)cc1 | – | 4 (≈ 10.8 µM) | 16 (≈ 43.1 µM) | 4 (≈ 10.8 µM) | 8 (≈ 21.5 µM) | 16 (≈ 43.1 µM) | 16 (≈ 43.1 µM) | 31.2 (≈ 84.1 µM) | 16 (≈ 43.1 µM) | 8 (≈ 21.5 µM) | 8 (≈ 21.5 µM) | 50 |
